Five compounds from ChEMBL document CHEMBL1143828, “A new Aspergillus fumigatus resistance mechanism conferring in vitro cross-resistance to azole antifungals involves a combination of cyp51A alterations” (2007) can be followed below.

Values after ≈ are worked out from the molar mass of the structure shown.

Common to all, as to type: functional
Test [1] concerns Aspergillus fumigatus. Description: Antifungal activity against azole-resistant Aspergillus fumigatus V13/03-CM3272 isolate from patient with X-linked chronic granulomatous disease by broth microdilution susceptibility test. The method, boiled down: (§1)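 Broth microdilution per CLSI M38-A with modifications; agents tested: itraconazole, voriconazole, ravuconazole, posaconazole, amphotericin B. Clinical isolates stored as conidia in sterile distilled water, grown at 37°C on potato dextrose agar. Each strain tested at least three times on different days. Quality controls: A. flavus ATCC 204304 and A. fumigatus ATCC 204305.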
(In general: Broth dilution looks for growth in wells or tubes with falling amounts of substance.)

The test system of test [2] is Aspergillus fumigatus. Put plainly: Antifungal activity against azole-resistant Aspergillus fumigatus V49/09-CM4023 isolate from patient with chronic obstructive pulmonary disease by broth microdilution susceptibility test. A digest of the protocol:
as §1

The test system of test [3] is Aspergillus fumigatus. Description: Antifungal activity against azole-resistant Aspergillus fumigatus V49/77-CM4050 isolate from patient with acute myeloid leukemia by broth microdilution susceptibility test. The method, boiled down:
as §1

The test system of test [4] is Aspergillus fumigatus. Put plainly: Antifungal activity against azole-resistant Aspergillus fumigatus M03/669-CM2627 isolate from patient by broth microdilution susceptibility test. A digest of the protocol:
as §1

Test [5] deals with Aspergillus fumigatus. Description: Antifungal activity against azole-resistant Aspergillus fumigatus V13/02-CM3271 isolate from patient with X-linked chronic granulomatous disease by broth microdilution susceptibility test. The method, boiled down: as §1
In test [6] the test system is Aspergillus fumigatus. Description: Antifungal activity against azole-resistant Aspergillus fumigatus V48/27-CM3936 isolate from patient with acute myeloid leukemia by broth microdilution susceptibility test. A digest of the protocol:
as §1

Test [7] relates to Aspergillus fumigatus. Description: Antifungal activity against azole-resistant Aspergillus fumigatus V45/07-CM3819 isolate from patient with chronic granulomatous disease by broth microdilution susceptibility test. A digest of the protocol: as §1
Test [8] has as its system Aspergillus fumigatus. Put plainly: Antifungal activity against azole-resistant Aspergillus fumigatus V41/26-CM3820 isolate from patient with pulmonary fibrosis by broth microdilution susceptibility test. The method, boiled down:
as §1

Test [9] concerns Aspergillus fumigatus. Description: Antifungal activity against azole-resistant Aspergillus fumigatus V34/78-CM3279 isolate from patient with hyper-immunoglobulin E syndrome by broth microdilution susceptibility test. A digest of the protocol: as §1
In test [10] the test system is Aspergillus fumigatus. Description: Antifungal activity against azole-resistant Aspergillus fumigatus V34/77-CM3278 isolate from patient with hyper-immunoglobulin E syndrome by broth microdilution susceptibility test. The method, boiled down: as §1
Test [11] deals with Aspergillus fumigatus. Description: Antifungal activity against azole-resistant Aspergillus fumigatus V34/76-CM3277 isolate from patient with hyper-immunoglobulin E syndrome by broth microdilution susceptibility test. The method, boiled down: as §1
Test [12] relates to Aspergillus fumigatus. Description: Antifungal activity against azole-resistant Aspergillus fumigatus V34/75-CM3276 isolate from patient with hyper-immunoglobulin E syndrome by broth microdilution susceptibility test. A digest of the protocol:
as §1

Test [13] concerns Aspergillus fumigatus. Description: Antifungal activity against azole-resistant Aspergillus fumigatus V28/78-CM3275 isolate from patient with acute myeloid leukemia by broth microdilution susceptibility test. The method, boiled down: as §1
Test [14] concerns Aspergillus fumigatus. Put plainly: Antifungal activity against azole-resistant Aspergillus fumigatus V27/28-CM3273 isolate from patient by broth microdilution susceptibility test. A digest of the protocol:
as §1

Broadly, the MIC is the lowest concentration found to suppress growth. Low readings indicate inhibition by little substance, high ones a need for much substance. Regarding `C[C@@H]1[C@H](O)[C@@H](C)/C=C/C=C/C=C/C=C/C=C/C=C/C=C/[C@H](O[C@@H]2O[C@H](C)[C@@H](O)[C@H](N)[C@@H]2O)C[C@@H]2O[C@](O)(C[C@@H](O)C[C@@H](O)[C@H](O)CC[C@@H](O)C[C@@H](O)CC(=O)O[C@H]1C)C[C@H](O)[C@H]2C(=O)O` [AMPHOTERICIN B], the minimum inhibitory concentration (MIC) in test [1], in test [2], in [3], in test [4], in test [5] and in [6] was 0.25 µg/mL (≈ 0.271 µM) throughout. Moreover, the MIC in test [7], in test [8], in test [9], in [10], in test [11] and in [12] was 0.25 µg/mL (≈ 0.271 µM) in each case. Moreover, the MIC in test [13] and in test [14] was 0.25 µg/mL (≈ 0.271 µM) each time.

In the case of `CCC(C)n1ncn(-c2ccc(N3CCN(c4ccc(OCC5COC(Cn6cncn6)(c6ccc(Cl)cc6Cl)O5)cc4)CC3)cc2)c1=O` (stereo not given) [ITRACONAZOLE], the MIC in [1], in [2], in [3], in test [4], in [5] and in test [6] was > 8 µg/mL throughout. Moreover, the MIC in test [7], in [8], in test [9], in test [10], in test [11] and in [12] was > 8 µg/mL in each case. For the same compound, the MIC in [13] and in test [14] was > 8 µg/mL in each case.

As to `CC[C@@H]([C@H](C)O)n1ncn(-c2ccc(N3CCN(c4ccc(OC[C@@H]5CO[C@@](Cn6cncn6)(c6ccc(F)cc6F)C5)cc4)CC3)cc2)c1=O` [POSACONAZOLE], the MIC in test [1] worked out at 1 µg/mL (≈ 1.43 µM); in [2] it was 4 µg/mL (≈ 5.71 µM); in test [3], 1 µg/mL (≈ 1.43 µM); in test [4], 0.5 µg/mL (≈ 0.713 µM); in test [5], 1 µg/mL (≈ 1.43 µM); in [6], 4 µg/mL (≈ 5.71 µM). Besides, the MIC is 1 µg/mL (≈ 1.43 µM) in test [7]; 0.5 µg/mL (≈ 0.713 µM) in test [8]; 0.5 µg/mL (≈ 0.713 µM) in test [9]; 0.5 µg/mL (≈ 0.713 µM) in [10]; 0.5 µg/mL (≈ 0.713 µM) in [11]; 0.5 µg/mL (≈ 0.713 µM) in [12]. The values for the minimum inhibitory concentration (MIC) in [13] and in test [14] were 0.5 µg/mL (≈ 0.713 µM) and 1 µg/mL (≈ 1.43 µM), respectively.

With `C[C@@H](c1nc(-c2ccc(C#N)cc2)cs1)[C@](O)(Cn1cncn1)c1ccc(F)cc1F` [RAVUCONAZOLE], the minimal inhibitory concentration (MIC) was > 8 µg/mL in [1]; 8 µg/mL (≈ 18.3 µM) in test [2]; 4 µg/mL (≈ 9.14 µM) in test [3]; 4 µg/mL (≈ 9.14 µM) in [4]; > 8 µg/mL in [5]; 8 µg/mL (≈ 18.3 µM) in test [6]. For the same compound, the MIC in test [7] was determined as 8 µg/mL (≈ 18.3 µM); in test [8], 4 µg/mL (≈ 9.14 µM); in test [9], 4 µg/mL (≈ 9.14 µM); in test [10], 4 µg/mL (≈ 9.14 µM); in test [11], 4 µg/mL (≈ 9.14 µM); in test [12], 4 µg/mL (≈ 9.14 µM). For the same compound, the figures for the MIC in test [13] and in [14] were 8 µg/mL (≈ 18.3 µM) and 4 µg/mL (≈ 9.14 µM), respectively.

As to `C[C@@H](c1ncncc1F)[C@](O)(Cn1cncn1)c1ccc(F)cc1F` [VORICONAZOLE], the MIC in test [1] came to 2 µg/mL (≈ 5.73 µM); in test [2], 4 µg/mL (≈ 11.5 µM); in test [3] it was 4 µg/mL (≈ 11.5 µM); in [4] it was 4 µg/mL (≈ 11.5 µM); in test [5] it was 2 µg/mL (≈ 5.73 µM); in [6], 4 µg/mL (≈ 11.5 µM). In addition, the MIC is > 8 µg/mL in test [7]; 4 µg/mL (≈ 11.5 µM) in [8]; 2 µg/mL (≈ 5.73 µM) in test [9]; 2 µg/mL (≈ 5.73 µM) in [10]; 2 µg/mL (≈ 5.73 µM) in [11]; 4 µg/mL (≈ 11.5 µM) in [12]. Moreover, the minimum inhibitory concentration (MIC) in test [13] and in test [14] was 4 µg/mL (≈ 11.5 µM) each time.
